Measurements from ChEMBL document CHEMBL5058577, “EUbOPEN Chemogenomics Library 2 (Multiplex)” (2022).

System: U2OS
Test: Multiplex assay against U2OS
Assay type: toxicity, cell-based
Conditions: human
Procedure, shortened: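 Live cells were stained at seeding with Hoechst33342, BioTracker Green Microtubule Cytoskeleton Dye, MitoTracker Red and Annexin V Alexa Fluor 680, then imaged on a CQ1 microscope at 37°C and 5% CO2 after compound addition. CellPathfinder machine-learning gating split cells into Hoechst high-intensity objects or normal cells. Normal cells were split into healthy, pyknosed or fragmented nuclei, and pyknosed cells into mitotic or apoptotic. Tubulin, mitochondrial-mass and membrane-permeability phenotypes are per cents of healthy-nucleus cells.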

[1] = 12 h, 1 µM, compound concentration 1 uM, replicate 1
[2] = 12 h, 1 µM, compound concentration 1 uM, replicate 2
[3] = 12 h, 10 µM, compound concentration 10 uM, replicate 1
[4] = 12 h, 10 µM, compound concentration 10 uM, replicate 2
[5] = 24 h, 1 µM, compound concentration 1 uM, replicate 1
[6] = 24 h, 1 µM, compound concentration 1 uM, replicate 2
[7] = 24 h, 10 µM, compound concentration 10 uM, replicate 1
[8] = 24 h, 10 µM, compound concentration 10 uM, replicate 2
[9] = 48 h, 1 µM, compound concentration 1 uM, replicate 1
[10] = 48 h, 1 µM, compound concentration 1 uM, replicate 2
[11] = 48 h, 10 µM, compound concentration 10 uM, replicate 1
[12] = 48 h, 10 µM, compound concentration 10 uM, replicate 2

Structure (SMILES): N[C@@]1(C(=O)O)CO[C@H]2[C@H](C(=O)O)[C@H]21 [LY-379268]
- Population Apoptotic (%) [1]: 85%
- Population Fragmented Nuclei (%) [1]: 20%
- Population Healthy Nuclei (%) [1]: 76%
- Population Hoechst High Intensity Objects (%) [1]: 0%
- Population Membrane Permeable-Phenotype (%) [1]: 2%
- Population Mitochondria Different-Phenotype (%) [1]: 1%
- Population Mitotic Cells (%) [1]: 14%
- Population Normal (%) [1]: 99%
- Population Pyknosed Nuclei (%) [1]: 3%
- Population Tubulin-Different-Phenotype (%) [1]: 1%
- Total Cell Count [1]: 211
- Population Apoptotic (%) [2]: 100%
- Population Fragmented Nuclei (%) [2]: 17%
- Population Healthy Nuclei (%) [2]: 79%
- Population Membrane Permeable-Phenotype (%) [2]: 8%
- Population Mitochondria Different-Phenotype (%) [2]: 2%
- Population Mitotic Cells (%) [2]: 0%
- Population Pyknosed Nuclei (%) [2]: 2%
- Population Tubulin-Different-Phenotype (%) [2]: 3%
- Total Cell Count [2]: 108
- Population Apoptotic (%) [3]: 63%
- Population Fragmented Nuclei (%) [3]: 30%
- Population Healthy Nuclei (%) [3]: 61%
- Population Hoechst High Intensity Objects (%) [3]: 0%
- Population Membrane Permeable-Phenotype (%) [3]: 8%
- Population Mitochondria Different-Phenotype (%) [3]: 2%
- Population Mitotic Cells (%) [3]: 36%
- Population Normal (%) [3]: 99%
- Population Pyknosed Nuclei (%) [3]: 7%
- Population Tubulin-Different-Phenotype (%) [3]: 3%
- Total Cell Count [3]: 264
- Population Apoptotic (%) [4]: 80%
- Population Fragmented Nuclei (%) [4]: 19%
- Population Healthy Nuclei (%) [4]: 77%
- Population Hoechst High Intensity Objects (%) [4]: 1%
- Population Membrane Permeable-Phenotype (%) [4]: 4%
- Population Mitochondria Different-Phenotype (%) [4]: 1%
- Population Mitotic Cells (%) [4]: 20%
- Population Normal (%) [4]: 98%
- Population Pyknosed Nuclei (%) [4]: 3%
- Population Tubulin-Different-Phenotype (%) [4]: 1%
- Total Cell Count [4]: 143
- Population Apoptotic (%) [5]: 88%
- Population Fragmented Nuclei (%) [5]: 20%
- Population Healthy Nuclei (%) [5]: 71%
- Population Hoechst High Intensity Objects (%) [5]: 1%
- Population Membrane Permeable-Phenotype (%) [5]: 1%
- Population Mitochondria Different-Phenotype (%) [5]: 1%
- Population Mitotic Cells (%) [5]: 11%
- Population Normal (%) [5]: 98%
- Population Pyknosed Nuclei (%) [5]: 7%
- Population Tubulin-Different-Phenotype (%) [5]: 1%
- Total Cell Count [5]: 245
- Population Apoptotic (%) [6]: 100%
- Population Fragmented Nuclei (%) [6]: 11%
- Population Healthy Nuclei (%) [6]: 79%
- Population Hoechst High Intensity Objects (%) [6]: 0%
- Population Membrane Permeable-Phenotype (%) [6]: 12%
- Population Mitochondria Different-Phenotype (%) [6]: 2%
- Population Mitotic Cells (%) [6]: 0%
- Population Normal (%) [6]: 100%
- Population Pyknosed Nuclei (%) [6]: 9%
- Population Tubulin-Different-Phenotype (%) [6]: 6%
- Total Cell Count [6]: 133
- Population Apoptotic (%) [7]: 81%
- Population Fragmented Nuclei (%) [7]: 25%
- Population Healthy Nuclei (%) [7]: 66%
- Population Hoechst High Intensity Objects (%) [7]: 1%
- Population Membrane Permeable-Phenotype (%) [7]: 8%
- Population Mitochondria Different-Phenotype (%) [7]: 1%
- Population Mitotic Cells (%) [7]: 18%
- Population Normal (%) [7]: 98%
- Population Pyknosed Nuclei (%) [7]: 7%
- Population Tubulin-Different-Phenotype (%) [7]: 2%
- Total Cell Count [7]: 284
- Population Apoptotic (%) [8]: 90%
- Population Fragmented Nuclei (%) [8]: 16%
- Population Healthy Nuclei (%) [8]: 77%
- Population Membrane Permeable-Phenotype (%) [8]: 4%
- Population Mitochondria Different-Phenotype (%) [8]: 4%
- Population Mitotic Cells (%) [8]: 10%
- Population Pyknosed Nuclei (%) [8]: 6%
- Population Tubulin-Different-Phenotype (%) [8]: 4%
- Total Cell Count [8]: 165
- Population Apoptotic (%) [9]: 92%
- Population Fragmented Nuclei (%) [9]: 13%
- Population Healthy Nuclei (%) [9]: 79%
- Population Hoechst High Intensity Objects (%) [9]: 1%
- Population Membrane Permeable-Phenotype (%) [9]: 3%
- Population Mitochondria Different-Phenotype (%) [9]: 2%
- Population Mitotic Cells (%) [9]: 7%
- Population Normal (%) [9]: 98%
- Population Pyknosed Nuclei (%) [9]: 7%
- Population Tubulin-Different-Phenotype (%) [9]: 3%
- Total Cell Count [9]: 348
- Population Apoptotic (%) [10]: 100%
- Population Fragmented Nuclei (%) [10]: 15%
- Population Healthy Nuclei (%) [10]: 72%
- Population Hoechst High Intensity Objects (%) [10]: 2%
- Population Membrane Permeable-Phenotype (%) [10]: 11%
- Population Mitochondria Different-Phenotype (%) [10]: 5%
- Population Mitotic Cells (%) [10]: 0%
- Population Normal (%) [10]: 97%
- Population Pyknosed Nuclei (%) [10]: 12%
- Population Tubulin-Different-Phenotype (%) [10]: 5%
- Total Cell Count [10]: 178
- Population Apoptotic (%) [11]: 92%
- Population Fragmented Nuclei (%) [11]: 24%
- Population Healthy Nuclei (%) [11]: 68%
- Population Hoechst High Intensity Objects (%) [11]: 2%
- Population Membrane Permeable-Phenotype (%) [11]: 9%
- Population Mitochondria Different-Phenotype (%) [11]: 2%
- Population Mitotic Cells (%) [11]: 7%
- Population Normal (%) [11]: 97%
- Population Pyknosed Nuclei (%) [11]: 7%
- Population Tubulin-Different-Phenotype (%) [11]: 3%
- Total Cell Count [11]: 383
- Population Apoptotic (%) [12]: 90%
- Population Fragmented Nuclei (%) [12]: 11%
- Population Healthy Nuclei (%) [12]: 83%
- Population Membrane Permeable-Phenotype (%) [12]: 3%
- Population Mitotic Cells (%) [12]: 9%
- Population Pyknosed Nuclei (%) [12]: 4%
- Total Cell Count [12]: 228
